Assays:
[1] = tested on: VIE (5 strains), ATCC® MP-1™ panel; experiment: MIC, extended VIE panel; assay type: cell-based, Enterococci; details: range over 5 strains, broth microdilution, 37 °C, 20 h
HEK293 cells = experiment: MTT viability assay, HEK293; assay type: cell-based, human; details: 500 μg/mL, 48 h, relative to 1% (v/v) DMSO vehicle control; n = 3
Method in brief: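 HEK293 cells were kept in DMEM with 10% (v/v) FBS, 1% (v/v) penicillin/streptomycin and 4.5 g/L glucose at 37 °C, 5% CO2, passaged tri-weekly. MTT viability was measured after test compound at 500 μg/mL and normalized to 1% (v/v) DMSO vehicle. The positive control was the cytotoxic peptide NaD1 at 50 μM. Three technical replicates were run, with unpaired two-tailed Student's t tests.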

acetyl-Lys-D-Ala-D-Lac = experiment: Microscale thermophoresis binding, D-Ala-D-Lac tripeptide; details: MST, fluorescently labeled tripeptide, 25 °C; N = 3, ±S.D.; n.b.: no binding
Method in brief: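 The tripeptide was labelled with an amine-reactive red NHS dye and mixed 1:1 with aqueous test compound (final 200 μM to 6.1 nM). Mixtures were incubated 5 min at 25 °C and read at 25 °C with 20% LED and 20% IR laser power (30 s on, 5 s off). The thermophoresis + T-jump signal from three independent runs was fitted to a single-site binding model.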

MurJ = experiment: Native mass spectrometry, direct binding to MurJ; details: 3 µM compound added to MurJ
Method in brief: (§1)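 Purified MurJ was buffer-exchanged into 200 mM ammonium acetate pH 8.0 with 2× critical micelle concentration LDAO and infused via gold-coated capillaries. Settings were capillary 1.1 kV, m/z 1,000–20,000, S-lens RF 100%, HCD 200 V, trapping gas 7.5, 200 °C, resolution 12,500, noise level 3, and no in-source dissociation.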

MurJ:lipid II complex = experiment: Native mass spectrometry, MurJ:lipid II complex; assay type: binding; details: 5 µM MurJ with 3 µM lipid II, then 7 µM compound
Method in brief: as §1

[2] = tested on: peptidoglycan precursors D-Ala-D-Lac; details: remodeling of peptidoglycan precursors from D-Ala-D-Ala to D-Ala-D-Lac; cited from earlier work

Q: Which “MIC, VIE (5 strains)” value [1] does the source give for `CN[C@H](CC(C)C)C(=O)N[C@H]1C(=O)N[C@@H](CC(N)=O)C(=O)N[C@H]2C(=O)N[C@H]3C(=O)N[C@H](C(=O)N[C@H](C(=O)O)c4cc(O)cc(O)c4-c4cc3ccc4O)[C@H](O)c3ccc(c(Cl)c3)Oc3cc2cc(c3O[C@@H]2O[C@H](CO)[C@@H](O)[C@H](O)[C@H]2O[C@H]2C[C@](C)(N)[C@H](O)[C@H](C)O2)Oc2ccc(cc2Cl)[C@H]1O` [Vancomycin] here?
A: Its value is 8 to 16 µg/mL.

Q: What about the “Viability of HEK293 cells (MTT)” value (HEK293 cells) of the same compound?
A: The value was “significant decrease in the viability”.

Q: What about the “KD, acetyl-Lys-D-Ala-D-Lac” value (acetyl-Lys-D-Ala-D-Lac) of the same compound?
A: Its value is “no binding was observed”.

Q: And the “Direct binding to MurJ (native mass spectra)” value (MurJ)?
A: The value was “no binding was observed”.

Q: And the “Ternary complex formation with MurJ:lipid II (native mass spectra)” value (MurJ:lipid II complex)?
A: The value was “expected ternary complex was formed”.

Q: And the “Reduction of vancomycin binding and antimicrobial activity” value [2]?
A: The value was 1,000 fold.
